Rows were chosen to be rich in hits. Some 1.8% of all compounds tested hit in one or more screens of this group.
Tn7 DDE FP = DD(E)-Tn7 binding inhibition, primary FP screen. inhibition, % at 8.3 µM. P02675. hit rate 0.13% among 370,000. FP displacement of FITC-Tn7 peptide from fibrin DD(E); 0% = median of compound wells per plate;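 active = inhibition above the mean of compounds falling within the control limits plus 3 SD of them, cut at about 14% in these data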
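Also added: labelled Tn7 tracer, 0.1 µM; Assay system: human fibrin DD(E) protein; Amount: 2 µM fibrin DD(E); Schedule: 10 min compound pre-incubation, 3 h probe incubation at room temperature; Repeats: one replicate per compound; Read-out basis: percent inhibition; Measured by: fluorescence polarization of the labelled Tn7 tracer.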
TCR CD3 inh = inhibitors of human TCR-CD3 interaction. hit rate 0.37% among 360,000. AID 651800. TAMRA-labeled TCR probe fluorescence, biochemical. inhibition, % at 9.4 µM; in the data active = inhibition above about 19%;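 also: recombinant mutant TCR 2C K166C tagged with TAMRA read by polarization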
HTRA1 inhibitor = blocks human HTRA1 serine peptidase; hit rate 0.5% among 340,000; recombinant HTRA1, FP-rhodamine activity-based probe, fluorescence polarization; inhibition, % at 5.96 µM; Q92743; in the data active = inhibition above about 36%
Tn6 DDE FP = inhibitors of Tn6 peptide binding to human fibrin DD(E); Fibrin DD(E) TRITC-Tn6 fluorescence polarization displacement; inhibition, % at 8.3 µM; hit rate 0.21% among 370,000; AID 720509;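 active = inhibition above a per-campaign cutoff: mean of compounds within control limits plus 3 SD, cut at about 15% in these data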
SIAE primary = human SIAE inhibition, primary screen; Q9HAT2; SIAE FP-Rh probe binding, fluorescence polarization; hit rate 0.69% among 370,000; inhibition, % at 9.66 µM;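 active = inhibition above a cutoff: mean of compounds within the control limits plus 3 SD of those, cut at about 17% in these data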
Target sequence (Q9HAT2 whole entry, looked up): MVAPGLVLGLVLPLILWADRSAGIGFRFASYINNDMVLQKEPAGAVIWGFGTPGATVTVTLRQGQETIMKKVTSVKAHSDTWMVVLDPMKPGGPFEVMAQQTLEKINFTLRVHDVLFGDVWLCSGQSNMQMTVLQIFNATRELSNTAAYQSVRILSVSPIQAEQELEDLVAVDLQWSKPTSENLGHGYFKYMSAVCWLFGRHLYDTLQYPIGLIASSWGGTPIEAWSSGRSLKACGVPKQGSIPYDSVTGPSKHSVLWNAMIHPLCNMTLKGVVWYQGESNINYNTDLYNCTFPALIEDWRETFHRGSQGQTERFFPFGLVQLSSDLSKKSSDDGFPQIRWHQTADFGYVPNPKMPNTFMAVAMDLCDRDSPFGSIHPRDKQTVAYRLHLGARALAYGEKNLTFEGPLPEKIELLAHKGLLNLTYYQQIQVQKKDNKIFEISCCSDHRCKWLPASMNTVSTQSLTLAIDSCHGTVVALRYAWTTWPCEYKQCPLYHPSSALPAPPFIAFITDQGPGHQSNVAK
ABHD4 inh = ABHD4 (mouse) inhibition, primary FP screen. purified mABHD4, FP-Rh probe fluorescence polarization. inhibition, % at 8.92 µM. hit rate 0.54% among 370,000. AID 720543;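 active = inhibition exceeding the mean over every tested compound plus 3 SD, cut at about 30% in these data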
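Test system: mABHD4 protein | Buffer or medium: HEPES pH 7.0 buffer, 150 mM NaCl, 0.01% Pluronic F-127 | Probe or stimulus: FP-Rh fluorescent activity-based probe, added after compound pre-incubation | Timing: Pre-incubation 45 min, probe exposure 60 min, at 25 °C | Technique: Fluorescence polarization, excitation 525 nm, emission 598 nm, BODIPY TMR filters | Repeats: Single well per compound (singlicate)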
SIAE confirm = human SIAE inhibition, confirmation; AID 1117263; SIAE FP-Rh activity-based probe, fluorescence polarization; inhibition, % at 9.66 µM; shares compounds with SIAE primary; hit rate 13% among 2,300;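 active = mean inhibition of the replicates above the hit cutoff set in the primary screen, cut at about 17% in these data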;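 also: inhibitors lower polarization as more probe stays unbound to SIAE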
Numbers stand for hits; 0 = inactive; - = no result shown.

SMILES | Tn7 DDE FP | TCR CD3 inh | HTRA1 inhibitor | Tn6 DDE FP | SIAE primary | ABHD4 inh | SIAE confirm
CCCC(C)NC(=O)CSc1nc(-c2ccccc2)cn1N (configuration not stated) | 0 | 0 | 0 | 0 | 17.3 | 0 | 0
NS(=O)(=O)c1ccc(NC(=S)NC(=O)/C=C/c2ccco2)cc1 | 0 | 0 | 0 | 0 | 18.8 | 0 | 0
CCc1ccc(NC(=O)C(C)Sc2nnc(CN3CCCC3)o2)cc1 (configuration not stated) | 0 | 0 | 0 | 0 | 19 | 0 | 0
COc1ccc2c(c1)CCCN2C(=O)C1CCCN(S(=O)(=O)c2ccc(Cl)s2)C1 (configuration not stated) | 0 | - | - | 0 | 0 | 0 | -
COC(=O)c1cccc(NC(=O)Nc2ccc(Cl)cc2)c1 | 0 | 0 | - | 0 | 19.5 | 0 | 0
CCOC(=O)Nc1ccc2c(c1)[C@@]1(CC(=O)N(CC(C)C)C1c1ccccc1)C(=O)N2C (some centres not stated) | 0 | - | - | 0 | 0 | 0 | -
COC(=O)[C@H](CC(C)C)N1Cc2nnn(Cc3ccccc3)c2-c2ccccc2S1(=O)=O | 0 | - | - | 0 | 0 | 0 | -
O=C(CN(Cc1ccc(F)cc1)C(=O)CCC(=O)Nc1ccccn1)NCCc1ccccc1 | 0 | 0 | 0 | 0 | 20.8 | 0 | 0
O=C(Oc1cccc(-n2cnnn2)c1)C1CCCCC1 | 0 | 0 | 0 | 0 | 23 | 0 | 17
COc1ccc(NC(=O)c2ccccc2NS(=O)(=O)c2ccc(C)cc2)c([N+](=O)[O-])c1 | 0 | 0 | 0 | 0 | 0 | 0 | -
Cc1csc(=O)n1CC(=O)OCC(=O)NC(C)c1ccc(F)cc1 (configuration not stated) | 0 | 0 | 0 | 0 | 18.6 | 0 | 0
Cc1cc(C)nc(SCCS(=O)(=O)Cc2ccc(Cl)cc2)n1 | 0 | 0 | 0 | 0 | 19.7 | 0 | 0
Cc1ccc(N/C(N)=N/c2nc(C)cc(C)n2)cc1 | 0 | 0 | 0 | 0 | 0 | 0 | -
CSCC[C@@H](CO)NC(=O)[C@H]1O[C@@H](n2ccc(=O)[nH]c2=O)[C@H](O)[C@@H]1O | 0 | 0 | - | 0 | 0 | 0 | -
CC(=O)NNc1cc(N2CCOCC2)nc(N2CCOCC2)n1 | 0 | 0 | 0 | 0 | 25.4 | 0 | 0
CCCn1cnc2cc(NCc3cccc(OC)c3O)ccc21 | 0 | 0 | 0 | 0 | 24.6 | 0 | 0
CC(/C=C1\SC(=S)N(CCC(=O)Nc2ccc(O)cc2)C1=O)=C\c1ccccc1 | 0 | 0 | 0 | 0 | 0 | 0 | -
CC(Sc1nnc(Nc2ccccc2)s1)C(=O)Nc1nc(-c2ccccc2)cs1 (configuration not stated) | 0 | 0 | 0 | 0 | 22.1 | 0 | 0
COc1ccc2nc(C)cc(N/N=C/c3cccc(OC)c3O)c2c1 | 0 | 0 | 0 | 0 | 24.1 | 0 | 17.8
O=c1c2cc3cccnc3nc2ncn1Cc1cccs1 | 0 | - | - | 0 | 0 | 0 | -
O=C(CNS(=O)(=O)c1cccc(Br)c1)NCCCc1ccccc1 | 0 | 0 | 0 | 0 | 20 | 0 | 0
CCc1nc(C)cn1S(=O)(=O)c1cc(C)c(OC)c(C)c1C | 0 | 0 | 0 | 0 | 37 | 0 | 0
COc1cc(OC)c(OC)cc1CNC(=O)CCN1C(=O)c2cccc([N+](=O)[O-])c2C1=O | 0 | 0 | 0 | 0 | 18.8 | 0 | 0
COc1ccc(C2C(C(=O)N3CCC(C)CC3)CC(=O)N2c2ccc(OC)cc2)cc1 (configuration not stated) | 0 | - | - | 0 | 0 | 0 | -
COc1ccc(N2CCN(CCCNC(=O)CCc3cccc(Cl)c3)CC2)cc1 | 0 | - | - | 0 | 0 | 0 | -
SMILES | Tn7 DDE FP | TCR CD3 inh | HTRA1 inhibitor | Tn6 DDE FP | SIAE primary | ABHD4 inh | SIAE confirm
Oc1c(Br)cc(Br)cc1C=Nc1cccc2ncccc12 | 0 | 0 | 0 | 0 | 21.9 | 0 | 0
COc1cccc(/C=C2\CC3(OC(=O)c4cccc(F)c4)CCCN2C3)c1 (configuration not stated) | 0 | - | - | 0 | 0 | 0 | -
O=C(Nc1ccc(F)cc1Cl)C1CCCN1S(=O)(=O)c1cccc2cccnc12 (configuration not stated) | 0 | - | - | 0 | 0 | 0 | -
Cc1ccc([N+](=O)[O-])c(NC(=O)COC(=O)C2CC3CCCC(C2)C3=O)c1C (configuration not stated) | 0 | 0 | 0 | 0 | 0 | 0 | -
COc1cc(-c2nnc(SCC(=O)N3C(C)CCCC3C)o2)cc(OC)c1OC (configuration not stated) | 0 | - | - | 0 | 0 | 0 | -
COC(=O)[C@H](C(C)C)N1Cc2nnn(Cc3ccc(C)cc3)c2-c2ccccc2S1(=O)=O | 0 | - | - | 0 | 0 | 0 | -
Cc1cc(C(F)F)n2ncc(C(=O)NCc3ccccc3F)c2n1 | 0 | 0 | 0 | 0 | 0 | 0 | -
